The source of these data is ChEMBL document CHEMBL4513216, “Probing the Open Global Health Chemical Diversity Library for Multistage-Active Starting Points for Next-Generation Antimalarials” (ACS Infect Dis, 2020).

The nature of this data set: Toxicity liver stage against HepG2, at 10uM. The note with it: human, HepG2-A16-CD81EGFP cells; read-out: INHIBITION
Set-up: test concentration 10 uM, cell line HepG2-A16-CD81EGFP. The data set is classed as cell-based. An outline of the steps:
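Uninfected HepG2-A16-CD81EGFP cells, 3 × 10^3 per well, 1536-well, plated on prespotted compound at 10 μM final, parasite-free screening media added to match infected plates; puromycin 10 μM positive, DMSO 0.5% negative; run in parallel with 48 h PbLuc assay at 37 °C, 5% CO2; viability by CellTiter-Glo luminescence, normalized to controls.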
Regarding `Fc1ccc2[nH]c(CO[C@H]3CN(CC4CC4)C[C@H]3F)nc2c1`, the cytotoxicity at 10 µM is -2.74%.
With `CN(C)C(=O)c1cccnc1SCc1ccccc1C#N`, the cytotoxicity at 10 µM is 2.02%.
To `COCC(O)CN1CCC(=O)N(Cc2ccccc2)Cc2ccccc21` (stereo not drawn) belongs 1.19%; to `COCCn1ccc2c(C(=O)NC(C)C)cccc21`, 3.46%.
`COCCn1/c(=N/C(=O)C(C)C)sc2cc(Cl)ccc21`: the cytotoxicity at 10 µM is -5.26%.
Take `CCOCCSc1nnc(-c2cn(CC)nc2OCC)n1C`: the cytotoxicity at 10 µM was -3.81%.
As to `O=S(=O)(NCCNc1ccc(-n2cccc2)nn1)c1cccs1`, the cytotoxicity at 10 µM was -12.3%.
To `CC(C)NC(=O)N1CCN(C(=O)C2CCOCC2)CC2(CNC(=O)C2)C1` (stereo not drawn) belongs 0.748%; to `CS(=O)(=O)N1Cc2nccn2CC(CN2CCCC2=O)C1` (stereo not drawn), 5.8%; to `CC(=O)N1CCC2(CC1)C(=O)N(CC1CC1)c1ccccc12`, 11.2%.
Take `Nc1no[n+]([O-])c1C(=O)NCc1ccccn1`: the cytotoxicity at 10 µM was -2.02%.
Turning to `CNc1cc(C2CN(Cc3cccnc3NC)CCO2)nc(C)n1` (stereo not drawn), the cytotoxicity at 10 µM turned out to be 2.93%.
In the case of `CCCn1nc(C)c(C(=O)N[C@@H]2CC[C@@H](N3CCCC3)[C@@H]2O)c1C`, the cytotoxicity at 10 µM is -4.79%.
Consider `Cc1cc(C)n(CC(=O)N2CCC(c3cc4cccnc4[nH]3)CC2)n1`, for which the cytotoxicity at 10 µM was found to be 16.8%.
To `FC(F)(F)c1cc(C2CCNCC2)nc(-c2ccsc2)n1` belongs 8.6%; to `CCCC(=O)N1CCC(c2cc3cccnc3c(O)n2)CC1`, -3.63%.
For the compound `Cc1nc(C)n(CC2CCCN2c2ccnc(-c3ccccc3)n2)n1` (stereo not drawn), the cytotoxicity at 10 µM came to 9.69%.
For the compound `CC(C(=O)N(C)Cc1ccc(Br)o1)n1cccn1` (stereo not drawn), the cytotoxicity at 10 µM came out at 4.9%.
Consider `CS(=O)(=O)NCc1ccc2c(c1)CCC2`, for which the cytotoxicity at 10 µM is -1.9%.
On to `CC(OCC1CC1)C(=O)NCCC(=O)Nc1ccccn1` (stereo not drawn), for which the cytotoxicity at 10 µM is -5.72%.
As for `CC1COCCN1C(=O)c1ccc(=O)n(Cc2ccccc2)n1` (stereo not drawn), the figure is -1.19%; as for `CCOc1ccc(NC(=O)NC2CCc3[nH]ncc3C2)cn1` (stereo not drawn), 3.95%.
To `Cc1nn(C)c2ncc(C(=O)N3CCNC(=O)C3)cc12` belongs -6.62%; to `CC(=O)NCCNC(=O)NCC1Cc2ccccc2O1` (stereo not drawn), -1.83%.
To `FC(F)(F)c1csc(N2CCN(Cc3ccccn3)CC2)n1` belongs 4.25%.
As to `CN1CCN(C2CCN(Cc3ccc(Cl)cc3)CC2)C1=O`, the cytotoxicity at 10 µM was determined as 7.9%.
On to `Cc1nnc2n1CCN(C(=O)C(C)Oc1ccc(C#N)cc1)C2` (stereo not drawn), for which the cytotoxicity at 10 µM is -0.643%.
As for `CC(Cc1ccsc1)NC(=O)c1cc(N2CCNC2=O)ccc1F` (stereo not drawn), the cytotoxicity at 10 µM is -4.62%.
In the case of `CC(C)C(C(=O)NC1CC1)n1cnc2cc(F)c(F)cc21` (stereo not drawn), the cytotoxicity at 10 µM turned out to be 15.3%.
As for `CCN(c1ccc(C(=O)Nc2c(C)nn(C(C)C)c2C)cc1)C(C)C`, the figure is -2.92%; as for `Cc1nc2ccc(C(=O)N3CCn4c(C)nnc4C3)cc2nc1C`, -6.2%; as for `COc1ccc2c(c1)CCCN(C(C)C(=O)NC(N)=O)C2` (stereo not drawn), 8.66%.
`CCc1n[nH]c(C2CN(CCCOc3cccc(C)c3)CCO2)n1` (stereo not drawn): the cytotoxicity at 10 µM was -15%.
Consider `CN1CC(Nc2nc3c(cnn3-c3ccccc3)c(=O)[nH]2)CCC1=O` (stereo not drawn), for which the cytotoxicity at 10 µM is -2.75%.
To `NC(=O)C1=NC2=NS(=O)(=O)c3ccccc3N2N1Cc1ccc(Br)cc1` belongs 8.34%; to `Clc1cnc(NCc2ccccc2N2CCOCC2)nc1`, -0.234%.
With `Cc1cc(C(C)NC(=O)c2ccc(O)nc2)c(C)o1` (stereo not drawn), the cytotoxicity at 10 µM was -1.85%.
Take `COc1cc(CNc2cnn(CCN3CCOCC3)c2)cc(OC)c1`: the cytotoxicity at 10 µM was -7.38%.
Take `Cc1noc(C)c1CN(C)C(=O)C1(NS(C)(=O)=O)CCCCC1`: the cytotoxicity at 10 µM was -11.3%.
With `CC1CCN(CC(O)CNc2ccccn2)CC1` (stereo not drawn), the cytotoxicity at 10 µM came out at 11.4%.
With `Cc1nnc(SCCC(=O)N(C)Cc2ccc(F)cc2F)[nH]1`, the cytotoxicity at 10 µM is 5.21%.
On to `Cc1nc(C)n(CC2CCCCN2CC(=O)Nc2nncs2)n1` (stereo not drawn), for which the cytotoxicity at 10 µM stood at 4.62%.
With `CCc1noc(CNc2cc(F)ccc2OCC2CCCO2)n1` (stereo not drawn), the cytotoxicity at 10 µM was -3.27%.
For `CCOCC(O)CN1CCN(C(=O)c2ccnc(N(C)C)c2)CC1` (stereo not drawn), the cytotoxicity at 10 µM was -3.47%.
To `CN(Cc1ccc(F)cc1)C(=O)Cn1nc(-c2ccc(F)cc2)oc1=O` belongs 8.68%; to `O=C(CCNC(=O)c1ccccc1)Nc1ccncc1`, -2.36%.
For `CN(Cc1cnn(C)c1)C(=O)NC1CCC(O)CC1` (stereo not drawn), the cytotoxicity at 10 µM was -14.7%.
With `Cc1cc(NC(=O)N2CCN(c3nc(C)c(C)s3)CC2)no1`, the cytotoxicity at 10 µM amounted to 3.04%.
`O=C(c1ccco1)N1C[C@H]2CN(Cc3cccc(F)c3)C(=O)[C@H]2C1`: the cytotoxicity at 10 µM is -78.2%.
`CCc1csc(CNC2CCN(c3ccc(C)cc3)CC2)n1`: the cytotoxicity at 10 µM was -10.8%.
`Cc1noc(-c2ccc(N(C)Cc3nccs3)nc2)n1`: the cytotoxicity at 10 µM worked out at 9%.
For the compound `COc1nc2c(cc1C(=O)N1CCCC1c1ccccn1)CCC2` (stereo not drawn), the cytotoxicity at 10 µM was -5.54%.
As for `CC(C)CCN1CC2(CCN(C(=O)C3(C)CCCCO3)CC2)OC1=O` (stereo not drawn), the figure is -14.4%; as for `O=C(c1ccc2c(c1)OCO2)N1CCCC(Nc2ccc(F)cc2)C1` (stereo not drawn), -5.05%; as for `COc1ccc(CC2(CO)CCN(c3cc(C#N)ccn3)CC2)cc1`, 8.86%.
To `CCNc1ncc(C(=O)NC2CCOCC2)cn1` belongs 4.37%.
With `CCCS(=O)(=O)NCc1cccnc1Oc1ccc(C)nc1`, the cytotoxicity at 10 µM was -1.15%.
On to `CC(CO)NCc1csc2c1CCCC2` (stereo not drawn), for which the cytotoxicity at 10 µM was -11.3%.
In the case of `Cn1nnnc1SCCNC(=O)c1c[nH]nc1C1CCCCC1`, the cytotoxicity at 10 µM was -0.863%.
As for `N[C@H]1CN(S(=O)(=O)c2cccnc2)C[C@@H]1C1CC1`, the figure is 7.28%; as for `CN(Cc1n[nH]c(=O)n1Cc1ccccc1F)S(C)(=O)=O`, -4.98%; as for `CC(C)CCC(=O)N1CCCC2(CCN(Cc3ccccc3C#N)C2)C1` (stereo not drawn), 0.129%.
In the case of `CC1(c2ccccc2)CCC(=O)N(CCCN2CCOCC2)C1` (stereo not drawn), the cytotoxicity at 10 µM was -18.1%.
To `COc1cccc(CC2CN(C3CCN(C(C)=O)CC3)CCO2)c1` (stereo not drawn) belongs -12.4%; to `O=C(CCc1cc2n(n1)CCCN(C(=O)c1cccnc1)C2)NC1CC1`, -7.38%; to `Cc1cccc2[nH]c(C3CCN(C(=O)c4ccnn4C)CC3)nc12`, -21.6%.
As to `COc1ccc(-c2ccnc3c2C(=O)CCC3)cc1`, the cytotoxicity at 10 µM worked out at 6.09%.
In the case of `COc1c(C2CCCN2C(=O)c2cccc(C)n2)c(C)nn1C` (stereo not drawn), the cytotoxicity at 10 µM is -7.52%.
Turning to `Cc1nc(CN(C)C2CCCN(c3ccccc3)C2)no1` (stereo not drawn), the cytotoxicity at 10 µM is -6.9%.
Take `CC(Cn1cccn1)NCc1nc(-c2ccsc2)no1` (stereo not drawn): the cytotoxicity at 10 µM was -8.42%.
As to `COc1ccc(C2=CCN(C(=O)C3CCCN(C(C)=O)C3)CC2)cc1` (stereo not drawn), the cytotoxicity at 10 µM was -13.4%.
To `O=C(NCCc1ccccn1)Nc1cc(C(F)(F)F)c[nH]c1=O` belongs -6.78%.
In the case of `CCc1nc(C2CCCN2C(=O)CCc2c(C)noc2Cl)no1` (stereo not drawn), the cytotoxicity at 10 µM is -7.07%.
On to `O=C(CCc1cccs1)N1CCCC1c1noc(C2CC2)n1` (stereo not drawn), for which the cytotoxicity at 10 µM was -4.87%.
To `Cc1ccc(O)c(C(=O)N2CCOCC2c2c(C)n[nH]c2C)c1` (stereo not drawn) belongs -10.8%.
As for `Cc1nc(C)n(C2CCCN(C(=O)c3cncnc3C)C2)n1` (stereo not drawn), the cytotoxicity at 10 µM was -2.48%.
As for `CC(=O)NCCCC(=O)NC(C)c1nnc2n1CCC2` (stereo not drawn), the figure is -10.3%; as for `CN(C)c1ccc(C(=O)NCc2csc(Br)c2)cn1`, -4.97%; as for `Cc1nc(CN2CCN(C(=O)c3sccc3C3CC3)CC2)oc1C`, -15.2%.
In the case of `CCN1CCN(Cc2csc(C(C)C)n2)CC1`, the cytotoxicity at 10 µM is -5.78%.
In the case of `Cc1cc(C(=O)N2CCN(C)CC2)nn1CC(=O)NCc1ccccn1`, the cytotoxicity at 10 µM is -3.58%.
`CC1(C)CN(C(CNC2=NCCN2)c2ccc(Cl)cc2)CCO1` (stereo not drawn): the cytotoxicity at 10 µM came to 8%.
To `Fc1ccccc1CN(CCCn1ccnc1)CC1CCOC1` (stereo not drawn) belongs 8.68%; to `OC(CNCc1ccccc1C(F)(F)F)c1ccccc1` (stereo not drawn), -4.63%.
On to `CN1CCCN(C(=O)c2nc3c(o2)CN(C(=O)c2cccnc2)C3)CC1`, for which the cytotoxicity at 10 µM worked out at 2.75%.
To `O=C(CN1CCN(CC(O)C2CC2)CC1)NCc1ccc(F)cc1` (stereo not drawn) belongs -0.084%; to `Cc1cccc(CN2CCC3(CC2)NC(=O)C[C@H]3c2cnn(C)c2)n1`, 4.53%.
As to `Fc1cccc(-c2nnn3c2COC(CNCc2cccs2)C3)c1` (stereo not drawn), the cytotoxicity at 10 µM was found to be 1.07%.
To `c1cnc(NC[C@@H]2CCC[C@@H]3CN(Cc4cc[nH]n4)C[C@@H]32)nc1` belongs -13.1%.
`COCC1CN(Cc2ccoc2)Cc2nn(CC3CC3)cc21` (stereo not drawn): the cytotoxicity at 10 µM is -2.24%.
As for `Cc1noc(C)c1CN1CCC2(COCc3cnc(N(C)C)nc32)C1` (stereo not drawn), the figure is 9.93%; as for `CN1CCN(C2COC3(CCN(Cc4cccs4)CC3)C2)CC1` (stereo not drawn), -84.5%; as for `O=C(COC[C@H]1CC[C@H]2[C@H](CCN2c2ncccn2)O1)N1CCCC1`, -7.41%.
Regarding `CCOc1ncnc2c1CCN(Cc1csc(C)n1)CC2`, the cytotoxicity at 10 µM was -68.1%.
Consider `O=C1CC(c2ccncc2)C2(CCN(Cc3ccc(F)cc3)CC2)N1` (stereo not drawn), for which the cytotoxicity at 10 µM came to 1.35%.
Take `O=C(Cc1cccs1)N1C[C@@H]2OCCN(CC3CCCO3)[C@@H]2C1` (stereo partly drawn): the cytotoxicity at 10 µM was -11%.
To `CNC(=O)[C@H]1C[C@H]2CN(Cc3ccccc3)C[C@@H]1O2` belongs 8.84%; to `CCN1C[C@@H]2C[C@H](C(=O)Nc3ccccc3)[C@H](C1)O2`, -76.4%.
